Results published in ChEMBL document CHEMBL1275351, “Novel spirotetracyclic zwitterionic dual H(1)/5-HT(2A) receptor antagonists for the treatment of sleep disorders” (J Med Chem, 2010).

What was measured:
[1] = Plasma concentration at Tmax in Sprague-Dawley rat hypnotic model at 1 mg/kg, po administered during active phase; format: ADME, organism-based; design: dose 1 mg/kg, route oral
Rattus norvegicus [2] = assay: Ex vivo displacement of [3H]pyrilamine from histamine H1 receptor in Sprague-Dawley rat cerebral cortex at 10 mg/kg, po by imaging analysis; format: functional
In short: (§1)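 Rats were dosed orally (vehicle 0.5% HPMC) and brains removed 2 h later. 14 μm coronal sections were incubated with 1 nM [3H]pyrilamine in 50 mM Tris-HCl, pH 7.5, for 10 min at room temperature. Nonspecific binding with 10 μM pyrilamine. Phosphoimager read after 7 days; occupancy measured in cortex.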

[3] = Ratio of drug level in brain to blood in Sprague-Dawley rat at 0.5 mg/kg, iv and 1 mg/kg, po; format: ADME, organism-based; conditions: read-out: BBR
In short: (§2)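 Male Sprague-Dawley rats, cassette dosing, iv bolus or oral suspension. Blood and brain levels were measured by protein precipitation and HPLC-MS/MS. Brain:blood ratio was taken from AUC0-8h after oral dosing, or at 1 h after iv dosing for one compound.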

[4] = Blood clearance in Sprague-Dawley rat at 0.5 mg/kg, iv and 1 mg/kg, po; format: ADME, organism-based; conditions: whole blood
In short: (§3)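 Male Sprague-Dawley rats, cassette dosing. Compounds were given as an iv bolus and as an oral suspension. Blood samples were taken at intervals up to 24 h, processed by protein precipitation and analysed by HPLC-MS/MS.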

Rattus norvegicus [5] = assay: Ex vivo displacement of [3H]ketanserin from 5HT2A receptor in Sprague-Dawley rat cerebral cortex at 1 mg/kg, po by imaging analysis; format: functional
In short: as §1, with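 “[3H]ketanserin” for “[3H]pyrilamine”, “Tris-HCl with 10 mM MgCl2,” for “Tris-HCl,”, “mianserin.” for “pyrilamine.”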

[6] = biological target: Voltage-gated inwardly rectifying potassium channel KCNH2 (Homo sapiens, UniProt Q12809); assay: Displacement of [3H]dofetilide from human ERG by scintillation proximity assay
Sequence of Voltage-gated inwardly rectifying potassium channel KCNH2 (Q12809 whole entry): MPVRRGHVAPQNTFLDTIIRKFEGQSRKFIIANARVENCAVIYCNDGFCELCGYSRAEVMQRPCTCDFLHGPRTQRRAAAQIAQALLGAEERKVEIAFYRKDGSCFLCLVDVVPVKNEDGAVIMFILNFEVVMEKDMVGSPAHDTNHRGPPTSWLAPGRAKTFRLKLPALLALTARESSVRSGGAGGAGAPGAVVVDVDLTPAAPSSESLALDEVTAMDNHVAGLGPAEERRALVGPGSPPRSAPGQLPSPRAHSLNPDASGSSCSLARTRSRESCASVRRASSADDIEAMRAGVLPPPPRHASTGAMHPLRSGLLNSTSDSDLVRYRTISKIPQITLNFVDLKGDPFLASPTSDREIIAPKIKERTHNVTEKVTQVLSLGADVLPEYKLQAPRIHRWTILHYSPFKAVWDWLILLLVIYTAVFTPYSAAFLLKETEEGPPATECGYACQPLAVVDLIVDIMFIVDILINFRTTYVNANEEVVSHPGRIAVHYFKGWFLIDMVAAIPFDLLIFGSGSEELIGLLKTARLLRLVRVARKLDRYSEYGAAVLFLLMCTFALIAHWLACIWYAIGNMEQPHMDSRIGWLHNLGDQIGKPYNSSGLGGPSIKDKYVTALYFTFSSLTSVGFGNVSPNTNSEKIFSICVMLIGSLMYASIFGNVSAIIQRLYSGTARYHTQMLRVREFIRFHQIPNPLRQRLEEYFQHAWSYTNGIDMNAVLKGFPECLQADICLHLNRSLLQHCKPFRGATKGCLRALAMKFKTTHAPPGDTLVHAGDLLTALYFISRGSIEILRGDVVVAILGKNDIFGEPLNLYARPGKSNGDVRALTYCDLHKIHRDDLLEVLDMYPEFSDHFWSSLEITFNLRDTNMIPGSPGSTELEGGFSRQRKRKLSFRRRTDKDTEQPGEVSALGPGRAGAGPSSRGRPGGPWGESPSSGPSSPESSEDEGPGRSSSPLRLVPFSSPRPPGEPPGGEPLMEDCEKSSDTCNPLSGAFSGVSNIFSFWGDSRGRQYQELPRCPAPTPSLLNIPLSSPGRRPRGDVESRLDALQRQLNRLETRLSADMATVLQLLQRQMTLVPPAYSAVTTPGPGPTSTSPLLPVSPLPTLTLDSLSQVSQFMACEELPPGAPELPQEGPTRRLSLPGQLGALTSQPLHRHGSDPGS

Rattus norvegicus [7] = assay: Ex vivo displacement of [3H]pyrilamine from histamine H1 receptor in Sprague-Dawley rat cerebral cortex at 1 mg/kg, po by imaging analysis; format: functional; in short: as §1
[8] = Plasma concentration at Tmax in Sprague-Dawley rat hypnotic model at 3 mg/kg, po administered during active phase; format: ADME, organism-based; design: dose 3 mg/kg, route oral
Rattus norvegicus [9] = assay: Ex vivo displacement of [3H]pyrilamine from histamine H1 receptor in Sprague-Dawley rat cerebral cortex at 3 mg/kg, po by imaging analysis; format: functional; in short: as §1
[10] = Half life in Sprague-Dawley rat at 0.5 mg/kg, iv and 1 mg/kg, po; format: ADME, organism-based; conditions: in vivo; in short: as §3
Rattus norvegicus [11] = assay: Ex vivo displacement of [3H]ketanserin from 5HT2A receptor in Sprague-Dawley rat cerebral cortex at 3 mg/kg, po by imaging analysis; format: functional
In short: as §1, with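 “[3H]ketanserin” for “[3H]pyrilamine”, “Tris-HCl with 10 mM MgCl2,” for “Tris-HCl,”, “mianserin.” for “pyrilamine.”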

Rattus norvegicus [12] = assay: Hypnotic activity in Sprague-Dawley rat assessed as rapid eye movement sleep at 10 mg/kg, po administered during active phase; format: functional
In short: (§4)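 Male Sprague-Dawley rats (275-300 g) carried implanted telemetric EEG/EMG transmitters and were used 3 weeks after surgery. Oral dosing (2 mL/kg) was given 6 h after lights off (CT18) in a randomized crossover versus vehicle. Recording ran for 5 h in 10 s epochs scored by FFT. n = 8, mean ± SEM; one-way ANOVA with Dunnett's test.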

Rattus norvegicus [13] = assay: Ex vivo displacement of [3H]ketanserin from 5HT2A receptor in Sprague-Dawley rat cerebral cortex at 10 mg/kg, po by imaging analysis; format: functional
In short: as §1, with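 “[3H]ketanserin” for “[3H]pyrilamine”, “Tris-HCl with 10 mM MgCl2,” for “Tris-HCl,”, “mianserin.” for “pyrilamine.”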

[14] = biological target: T1, 5-hydroxytryptamine receptor 2C (Homo sapiens, UniProt P28335); assay: Antagonist activity at human 5HT2C receptor expressed in human SH-SY5Y cells by FLIPR assay; format: functional, cell-based
T1 sequence (P28335 whole entry): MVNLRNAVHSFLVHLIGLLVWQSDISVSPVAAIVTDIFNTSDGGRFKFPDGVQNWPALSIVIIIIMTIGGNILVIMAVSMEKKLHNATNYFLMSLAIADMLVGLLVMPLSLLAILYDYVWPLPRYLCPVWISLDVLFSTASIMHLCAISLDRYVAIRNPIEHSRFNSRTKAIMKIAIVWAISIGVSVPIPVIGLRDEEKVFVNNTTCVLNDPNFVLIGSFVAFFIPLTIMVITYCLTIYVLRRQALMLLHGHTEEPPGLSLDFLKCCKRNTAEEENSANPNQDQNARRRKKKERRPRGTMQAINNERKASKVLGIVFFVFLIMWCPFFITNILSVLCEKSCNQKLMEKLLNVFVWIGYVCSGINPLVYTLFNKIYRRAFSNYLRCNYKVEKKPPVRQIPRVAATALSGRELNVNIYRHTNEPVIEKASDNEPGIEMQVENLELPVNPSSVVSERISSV

Cytochrome P450 2D6 = Cytochrome P450 2D6 (Homo sapiens, UniProt P10635); assay: Inhibition of human CYP2D6 transfected in bactosome expression system by spectrofluorimetry; format: ADME
Sequence of Cytochrome P450 2D6 (P10635 whole entry): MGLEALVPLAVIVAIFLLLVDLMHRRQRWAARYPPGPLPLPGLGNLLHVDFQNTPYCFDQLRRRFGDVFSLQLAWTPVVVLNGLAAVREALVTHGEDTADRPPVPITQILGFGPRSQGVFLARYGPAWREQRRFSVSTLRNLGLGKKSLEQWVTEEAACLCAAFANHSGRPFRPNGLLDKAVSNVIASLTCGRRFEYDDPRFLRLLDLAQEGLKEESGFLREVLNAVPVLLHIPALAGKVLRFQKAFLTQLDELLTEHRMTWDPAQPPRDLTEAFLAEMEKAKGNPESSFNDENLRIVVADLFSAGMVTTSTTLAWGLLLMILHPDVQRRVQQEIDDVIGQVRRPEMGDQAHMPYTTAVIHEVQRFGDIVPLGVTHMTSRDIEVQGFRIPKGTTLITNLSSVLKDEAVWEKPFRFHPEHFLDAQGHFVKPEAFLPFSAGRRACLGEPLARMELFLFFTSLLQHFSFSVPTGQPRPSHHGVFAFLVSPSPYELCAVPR
In short: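 Recombinant human CYP Bactosomes (0.1 mg/mL) in 50 mM phosphate buffer, pH 7.4. Compound at 0.1-10 μM was preincubated with fluorogenic substrate for 10 min at 37 °C, and the reaction was started with an NADPH regenerating system. Metabolite fluorescence was followed for 10 min. Substrates: 1A2 ethoxyresorufin 0.5 μM; 2C9 FCA 50 μM; 2C19 BMC 10 μM; 2D6 MMC 10 μM; 3A4 DEF 1 μM or 7-BQ 25 μM. Run in triplicate.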

Rattus norvegicus [15] = assay: Hypnotic activity in Sprague-Dawley rat assessed as non-rapid eye movement sleep at 1 mg/kg, po administered during active phase; format: functional; in short: as §4
[16] = Oral bioavailability in Sprague-Dawley rat at 1 mg/kg; format: ADME, organism-based; conditions: in vivo; in short: as §3
[17] = Plasma concentration at Tmax in Sprague-Dawley rat hypnotic model at 10 mg/kg, po administered during active phase; format: ADME, organism-based; design: dose 10 mg/kg, route oral
[18] = Cmax in Sprague-Dawley rat hypnotic model at 1 mg/kg, po administered during active phase measured after 2 hrs; format: ADME, organism-based; design: dose 1 mg/kg, route oral; conditions: in vivo
[19] = Volume of distribution at steady state in Sprague-Dawley rat at 0.5 mg/kg, iv and 1 mg/kg, po; format: ADME, organism-based; conditions: in vivo, read-out: Vdss; in short: as §3
[20] = Blood clearance in Sprague-Dawley rat at 1 mg/kg, iv and 3 mg/kg, po; format: ADME, organism-based; conditions: whole blood; in short: as §3
[21] = Ratio of drug level in brain to blood in Sprague-Dawley rat at 1 mg/kg, iv and 3 mg/kg, po; format: ADME, organism-based; conditions: read-out: BBR; in short: as §2
[22] = Half life in Sprague-Dawley rat at 1 mg/kg, iv and 3 mg/kg, po; format: ADME, organism-based; conditions: in vivo; in short: as §3
[23] = Volume of distribution at steady state in Sprague-Dawley rat at 1 mg/kg, iv and 3 mg/kg, po; format: ADME, organism-based; conditions: in vivo, read-out: Vdss; in short: as §3
[24] = Oral bioavailability in Sprague-Dawley rat at 3 mg/kg; format: ADME, organism-based; conditions: in vivo; in short: as §3
[25] = Cmax in Sprague-Dawley rat hypnotic model at 3 mg/kg, po administered during active phase measured after 2 hrs; format: ADME, organism-based; design: dose 3 mg/kg, route oral; conditions: in vivo

Row | Cmax [1] [ng/mL] | Kp [3] | clearance [4] [mL/min/kg] | Cmax [8] [ng/mL] | half-life [10] [h] | Ki [14] [µM] | IC50 (Cytochrome P450 2D6) [µM] | bioavailability [16] [%] | Cmax [17] [ng/mL] | Vd [19] [L/kg] | Compound | Activity (Rattus norvegicus [2]) [%] | Activity (Rattus norvegicus [5]) [%] | IC50 [6] [µM] | Activity (Rattus norvegicus [7]) [%] | Activity (Rattus norvegicus [9]) [%] | Activity (Rattus norvegicus [11]) [%] | Time (Rattus norvegicus [12]) [min] | Activity (Rattus norvegicus [13]) [%] | Time (Rattus norvegicus [15]) [min] | also measured
1 | 119 | 0.5 | 21 | 303 | 1.9 | 0.0631 | > 10 | 65 | 755 | 2.9 | O=C(O)C1CCN(C2CC[C@]3(Cc4ccccc4Cc4ccccc43)C2)CC1 (stereo not given in full) | 55 | 0 | > 63.1 | 30 | 35 | 5.6 | 12.6 | 18 | 84.7 | Cmax [18]: 216 ng/mL
2 |  | 0.2 | 13 |  | 1.9 | 0.0316 | > 10 | 100 |  | 1.9 | O=C(O)C1CN(C2CCC3(Cc4ccccc4Oc4ccccc43)C2)C1 (stereo not given) |  |  | > 50.1 |  |  |  | 16.2 |  | 107.3 | 
3 | 127 |  |  | 417 |  | 0.00631 | > 10 |  | 1220 |  | O=C(O)C1CN(C2CC[C@]3(Cc4ccccc4Cc4ccccc43)C2)C1 (stereo not given in full) | 66 | 0.9 | > 50.1 | 16 | 45 | 24 | 14.6 | 47 | 87.4 | clearance [20]: 9 mL/min/kg; Kp [21]: 0.1; half-life [22]: 3.1 h; Vd [23]: 2.1 L/kg; bioavailability [24]: 54%; Cmax [25]: 626 ng/mL
